Published values collected from several papers.
≈ marks a conversion by molar mass, not a printed value.
Organism: Nakaseomyces glabratus

Structure (SMILES)	observed	technique	strain	time	quantity	value
CCCCCN1CCNCC1	microbial growth	broth dilution	ATCC2001	48 h	MIC	> 31.3 µg/mL
CCCCCCCCOc1c(OC)cc(NC(C)CCCNC(=O)C2CCCN2)c2nc(C(C)(C)C)ccc12 (stereo not shown)	microbial growth		ATCC90030		IC50	11 µg/mL (≈ 20.3 µM)
C#CCCCCCCCCC=CCC(O)CC(O)CO (stereo not shown)	microbial growth	broth dilution	ATCC90030		IC50	> 8 µg/mL
CCCCCOc1c(OC)cc(NC(C)CCCNC(=O)C(N)CCCNC(=N)N)c2nc(C(C)(C)C)ccc12 (stereo not shown)	microbial growth		ATCC90030		IC50	19.1 µg/mL (≈ 34.2 µM)
CCOC(=O)c1nc2ccccc2c(=O)n1Cc1cn(-c2cccc(OC)c2)nn1	microbial growth	broth dilution	ATCC90030	24 h	IC50	417 µg/mL (≈ 1030 µM)
CCCCCOc1c(OC)cc(NC(C)CCCNC(=O)C(N)Cc2ccccc2)c2nc(C(C)(C)C)ccc12 (stereo not shown)	microbial growth		ATCC90030		IC50	10.9 µg/mL (≈ 20 µM)
OC(Cn1cncn1)(Cn1cncn1)c1ccc(F)cc1F	microbial killing		ATCC1182		MFC	> 64 µg/mL
CCCCCCOc1c(OC)cc(NC(C)CCCNC(=O)C(N)Cc2cnc[nH]2)c2nc(C(C)(C)C)ccc12 (stereo not shown)	microbial growth		ATCC90030		IC50	19.2 µg/mL (≈ 34.8 µM)
CCOC(=O)c1nc2ccccc2c(=O)n1Cc1cn(-c2cccc(Cl)c2)nn1	microbial growth	broth dilution	ATCC90030	24 h	IC50	58.2 µg/mL (≈ 142 µM)
CCCCCCCCCCCCCN1CCNCC1	microbial growth	broth dilution	ATCC2001	48 h	MIC	0.48 µg/mL (≈ 1.79 µM)
CCCCCCOc1c(OC)cc(NC(C)CCCN)c2nc(C(C)(C)C)ccc12 (stereo not shown)	microbial killing		ATCC90030		MFC	20 µg/mL (≈ 48.1 µM)
CCCCCCCCCCCCCCN1CCOCC1	microbial growth	broth dilution	ATCC2001	48 h	MIC	> 31.3 µg/mL
COc1cc(C(C)(C)C#Cc2c(C)nc(N)nc2N)cc(OC)c1OC	microbial growth	resazurin			MIC	178 µg/mL (≈ 499 µM)
C[C@@H]1[C@H](O)[C@@H](C)/C=C/C=C/C=C/C=C/C=C/C=C/C=C/[C@H](O[C@@H]2O[C@H](C)[C@@H](O)[C@H](N)[C@@H]2O)C[C@@H]2O[C@](O)(C[C@@H](O)C[C@@H](O)[C@H](O)CC[C@@H](O)C[C@@H](O)CC(=O)O[C@H]1C)C[C@H](O)[C@H]2C(=O)O	microbial killing		ATCC90030		MFC	1.25 µg/mL (≈ 1.35 µM)
CCOC(=O)c1nc2ccccc2c(=O)n1Cc1cn(-c2ccc(Cl)cc2)nn1	microbial growth	broth dilution	ATCC90030	24 h	IC50	195 µg/mL (≈ 476 µM)
OC(Cn1cncn1)(Cn1cncn1)c1ccc(F)cc1F	microbial growth	broth dilution		24 h	MIC90	16 µg/mL (≈ 52.2 µM)
CN1CCNCC1	microbial growth	broth dilution	ATCC2001	48 h	MIC	> 31.3 µg/mL
CCCCCCCCOc1c(OC)cc(NC(C)CCCN)c2nc(C(C)(C)C)ccc12 (stereo not shown)	microbial growth		ATCC90030		IC50	6.19 µg/mL (≈ 14 µM)
OC(Cn1cncn1)(Cn1cncn1)c1ccc(F)cc1F	microbial growth	broth dilution	ATCC90030	24 h	IC50	7.8 µg/mL (≈ 25.5 µM)
CCCCCCCCCN1CCNCC1	microbial growth	broth dilution	ATCC2001	48 h	MIC	31.3 µg/mL (≈ 147 µM)
CCOC(=O)c1nc2ccccc2c(=O)n1Cc1cn(-c2ccccc2)nn1	microbial growth	broth dilution	ATCC90030	24 h	IC50	182 µg/mL (≈ 484 µM)
CCCCCCCCCCCCN1CCN(CC(O)(Cn2cncn2)c2ccc(Cl)cc2Cl)CC1 (stereo not shown)	microbial growth	broth dilution	ATCC2001	48 h	MIC	0.975 µg/mL (≈ 1.86 µM)
CCOC(=O)c1nc2ccccc2c(=O)n1Cc1cn(-c2ccc(OC)cc2)nn1	microbial growth	broth dilution	ATCC90030	24 h	IC50	118 µg/mL (≈ 292 µM)
CCCCCCCCCCCCCCN1CCN(CC(O)(Cn2cncn2)c2ccc(F)cc2F)CC1 (stereo not shown)	microbial growth	broth dilution	ATCC2001	48 h	MIC	> 31.3 µg/mL
CCOC(=O)c1nc2ccccc2c(=O)n1Cc1cn(-c2ccc(F)cc2)nn1	microbial growth	broth dilution	ATCC90030	24 h	IC50	292 µg/mL (≈ 744 µM)
C[C@@H]1[C@H](O)[C@@H](C)/C=C/C=C/C=C/C=C/C=C/C=C/C=C/[C@H](O[C@@H]2O[C@H](C)[C@@H](O)[C@H](N)[C@@H]2O)C[C@@H]2O[C@](O)(C[C@@H](O)C[C@@H](O)[C@H](O)CC[C@@H](O)C[C@@H](O)CC(=O)O[C@H]1C)C[C@H](O)[C@H]2C(=O)O	microbial growth		ATCC90030		IC50	0.14 µg/mL (≈ 0.152 µM)
CCCCCCCCCCN1CCN(CC(O)(Cn2cncn2)c2ccc(F)cc2F)CC1 (stereo not shown)	microbial growth	broth dilution	ATCC2001	48 h	MIC	> 31.3 µg/mL
CCOC(=O)c1nc2ccccc2c(=O)n1Cc1cn(-c2ccccc2F)nn1	microbial growth	broth dilution	ATCC90030	24 h	IC50	245 µg/mL (≈ 622 µM)
